The species entered for assay [1] is Homo sapiens. The assay can be described thus: Ability to inhibit platelet aggregation of human platelet-rich plasma (PRP) induced by 800 uM of AA-IPA (arachidonic acid). It counts as functional. To be noted: Homo sapiens, Plasma; read-out: I50. A digest of the protocol: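 Human platelet-rich plasma; aggregation triggered by arachidonic acid at 800 μM. Test acids were also checked against ADP (20 μM)-induced aggregation. I50 taken as the concentration inhibiting aggregation.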

For assay [2], the species on record is Cavia porcellus. As to the kind of experiment: Evaluated for its potency in guinea pig trachea (GPT) spirals in the presence of increasing concentrations. Format: functional. A digest of the protocol: (§1)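 Guinea pig tracheal spirals contracted by U-46,619 in cumulative dose-response curves, repeated with increasing antagonist concentrations; Kb from analysis of the rightward shift.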

The subject of assay [3] is Cavia porcellus. As to the kind of experiment: Evaluated for the percent inhibition of arachidonate-induced hypertension resulting in decreases in blood pressure at 60 min after dosing (0.1 mg/kg iv) in anesthetized guinea pig. Format: functional. A digest of the protocol:
(§2)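 Anesthetized guinea pig dosed iv with antagonist at 0.1 mg/kg (some at 1.0 mg/kg). Arachidonic acid 0.5 mg/kg iv given as challenge 3 or 60 min later. Airway resistance, dynamic compliance and blood pressure recorded; percent inhibition of each response.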

Assay [4] deals with Cavia porcellus. The assay can be described thus: Evaluated for the percent inhibition of arachidonate-induced air-way resistance at 3 min after dosing (0.1 mg/kg iv) in anesthetized guinea pig. It counts as functional. In short, it runs like this:
as §2

Assay [5] concerns Cavia porcellus. The assay can be described thus: Evaluated for the percent inhibition of arachidonate-induced air-way resistance at 60 min after dosing (0.1 mg/kg iv) in anesthetized guinea pig. It counts as functional. A digest of the protocol: as §2
The subject of assay [6] is Cavia porcellus. The assay can be described thus: Evaluated for the percent inhibition of arachidonate-induced dynamic compliance at 60 min after dosing (0.1 mg/kg iv) in anesthetized guinea pig. It counts as functional. A digest of the protocol:
as §2

In assay [7] the test system is Cavia porcellus. As to the kind of experiment: Evaluated for the percent inhibition of arachidonate-induced hypertension resulting in decreases in blood pressure at 3 min after dosing (0.1 mg/kg iv) in anesthetized guinea pig. It counts as functional. In short, it runs like this: as §2
For assay [8], the species on record is Homo sapiens. As to the kind of experiment: Evaluated for ability to inhibit platelet aggregation of human platelet-rich plasma (PRP) induced by 11.9-epoxymethano-PGH2. It counts as functional. The note with it: read-out: I50. In short, it runs like this: (§3)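 Human PRP aggregation induced by U-46,619 (11,9-epoxymethano-PGH2, stable PGH2/TxA2 mimic) at 5 or 10 μM; I50 reported. Values are single determinations unless otherwise noted.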

For assay [9], the species on record is Rattus norvegicus. The assay can be described thus: Evaluated for its potency in rat aorta (RA) strips in the presence of increasing concentrations. Format: functional. A digest of the protocol:
(§4)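 Rat aortic strips contracted by U-46,619 in cumulative dose-response curves, repeated with increasing antagonist concentrations; Kb from analysis of the rightward shift.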

The target of another assay is T1, Thromboxane A2 receptor (Homo sapiens, UniProt P21731).
T1 sequence (P21731 whole entry): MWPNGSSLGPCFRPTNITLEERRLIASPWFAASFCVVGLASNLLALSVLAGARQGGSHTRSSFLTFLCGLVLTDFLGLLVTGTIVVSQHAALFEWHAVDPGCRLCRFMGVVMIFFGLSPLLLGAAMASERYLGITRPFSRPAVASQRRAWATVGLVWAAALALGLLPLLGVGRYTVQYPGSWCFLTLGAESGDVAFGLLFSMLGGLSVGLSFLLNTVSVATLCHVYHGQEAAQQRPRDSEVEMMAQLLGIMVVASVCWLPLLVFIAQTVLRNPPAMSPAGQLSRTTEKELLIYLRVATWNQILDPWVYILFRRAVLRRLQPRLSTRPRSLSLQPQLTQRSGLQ
The assay can be described thus: Binding affinity was determined from the inhibition of [3H]-SQ 29,548 binding to Thromboxane A2 receptor in human platelet membranes. Format: cell membranes. A digest of the protocol: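 Radioligand binding to human platelet membranes with [5,6-3H2]-SQ 29,548 as tracer; Kd derived from inhibition of specific binding.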

Assay [10] relates to Cavia porcellus. As to the kind of experiment: Evaluated for the percent inhibition of arachidonate-induced dynamic compliance at 3 min after dosing (0.1 mg/kg iv) in anesthetized guinea pig. Format: functional. A digest of the protocol: as §2
For assay [11], the species on record is Homo sapiens. As to the kind of experiment: Evaluated for ability to inhibit platelet aggregation of human platelet-rich plasma (PRP) induced by 11.9-epoxymethano-PGH2. Format: functional. To be noted: Homo sapiens, Plasma; read-out: I50. A digest of the protocol: as §3
The species entered for assay [12] is Cavia porcellus. As to the kind of experiment: Evaluated for its potency in Guinea pig trachea (GPT) spirals in the presence of increasing concentrations. It counts as functional. To be noted: Cavia porcellus, Trachea. A digest of the protocol:
as §1

Assay [13] is filed under the species Rattus norvegicus. The assay can be described thus: Evaluated for its potency Rat aorta (RA) strips in the presence of increasing concentrations. It counts as functional. To be noted: Rattus norvegicus, Aorta. A digest of the protocol: as §4

We go through 20 compounds from ChEMBL document CHEMBL1124904, “7-Oxabicyclo[2.2.1]heptyl carboxylic acids as thromboxane A2 antagonists: aza omega-chain analogues” (J Med Chem, 1990).

Each structure is given as a SMILES string. pIC50, pKd: −log10 of the molar value.

In general, Inhibition refers to the drop in the measured response relative to a control, in per cent. The term pKd denotes the Kd on a negative log10 scale, so that one unit is a factor of ten. A higher pKd goes with a small Kd.

In the case of `O=C(O)CCC/C=C/CC1C2CCC(O2)C1CNNC(=O)Cc1ccccc1` (stereo unspecified), in the assay listed under Homo sapiens [1], the pIC50 is 6.70.

Take `CCCCCCCCC(=O)NCC1C2CCC(O2)C1C/C=C/CCCC(=O)O` (stereo unspecified): the pIC50 in the assay filed under Homo sapiens [1] is 4.82.

With `O=C(O)CCC/C=C/CC1C2CCC(O2)C1CNCC(=O)Nc1ccccc1` (stereo unspecified), the pIC50 in the assay listed under Homo sapiens [1] is 5.28.

As for `O=C(O)CCC/C=C/CC1C2CCC(O2)C1CNC(=O)CNC(=O)CCCC1CCCCC1` (stereo unspecified), the Kb in the assay listed under Cavia porcellus [2] stood at 0.07 nM; in the assay listed under Rattus norvegicus [9], 0.9 nM. Also, the Inhibition in the assay with Cavia porcellus [3] is on record as 289%; in the assay on Cavia porcellus [4], 99%; in the assay with Cavia porcellus [5] it was 84%; with Cavia porcellus [6], 59%; in the assay on Cavia porcellus [7], 289%; with Cavia porcellus [10] it was 97%. For the same compound, the pIC50 in the assay filed under Homo sapiens [8] was 6.92; in the assay listed under Homo sapiens [1], 7.35. Moreover, at Thromboxane A2 receptor, the pKd is 8.96.

Regarding `COc1ccc(NCC(=O)NCC2C3CCC(O3)C2C/C=C/CCCC(=O)O)cc1` (stereo unspecified), in the assay filed under Homo sapiens [1], the pIC50 was 4.87.

`COc1ccc(SCC(=O)NCC2C3CCC(O3)C2C/C=C/CCCC(=O)O)cc1` (stereo unspecified): the pIC50 in the assay listed under Homo sapiens [1] is 5.85.

With `CCCCC(=O)NCCC(=O)NCC1C2CCC(O2)C1C/C=C/CCCC(=O)O` (stereo unspecified), the pIC50 in the assay filed under Homo sapiens [1] was 4.85.

Take `CCCCCNC(=O)CCNC(=O)C1C2CCC(O2)C1C/C=C/CCCC(=O)O` (stereo unspecified): in the assay listed under Homo sapiens [1], the pIC50 is 4.85.

For the compound `CCCCCCC(=O)OCC(=O)NCC1C2CCC(O2)C1C/C=C/CCCC(=O)O` (stereo unspecified), the pIC50 in the assay listed under Homo sapiens [1] was 6.18.

As for `O=C(O)CCC/C=C/CC1C2CCC(O2)C1CNC(=O)C(=O)Nc1ccccc1` (stereo unspecified), in the assay filed under Homo sapiens [1], the pIC50 is 5.26.

For the compound `CCCCCC/C(S)=N/C/C(S)=N/CC1C2CC[C@@H](O2)C1C/C=C/CCCC(=O)O` (stereo partly specified), the pIC50 in the assay filed under Homo sapiens [11] was 5.02; in the assay listed under Homo sapiens [1], 6.01. Besides, the negative-log Kd (pKd) on Thromboxane A2 receptor was 7.58.

In the case of `CCCCCNCCC1C2CCC(O2)C1C/C=C/CCCC(=O)O` (stereo unspecified), in the assay filed under Homo sapiens [1], the pIC50 is 3.47.

For `O=C(O)CCC/C=C/CC1C2CCC(O2)C1CNC(=O)CNC(=O)CCCCC1CCCCC1` (stereo unspecified), the Kb in the assay filed under Cavia porcellus [2] was 0.07 nM; in the assay filed under Rattus norvegicus [9], 2.5 nM. The pIC50 in the assay listed under Homo sapiens [8] is 5.71; in the assay filed under Homo sapiens [1], 6.80. Moreover, the pKd at Thromboxane A2 receptor is 8.59.

With `O=C(O)CCC/C=C/CC1C2CCC(O2)C1CNCCNc1ccccc1` (stereo unspecified), in the assay filed under Homo sapiens [1], the pIC50 was 4.19.

Consider `O=C(O)CCC/C=C/CC1C2CCC(O2)C1CNC(=O)CNC(=O)CSc1ccccc1` (stereo unspecified), for which the values for the Kb in the assay listed under Cavia porcellus [2] and in the assay listed under Rattus norvegicus [9] were 2.4 nM and 1.8 nM, respectively. Further, the Inhibition with Cavia porcellus [3] worked out at 235%; in the assay on Cavia porcellus [4], 98%; in the assay on Cavia porcellus [5], 53%; in the assay with Cavia porcellus [6], 42%; with Cavia porcellus [7] it was 287%; in the assay with Cavia porcellus [10], 92%. The pIC50 was 6.96 in the assay filed under Homo sapiens [8] and 7.68 in the assay filed under Homo sapiens [1]. On Thromboxane A2 receptor, this compound gave a pKd of 7.38.

Consider `CCCCCC/C(S)=N/CC(=O)NCC1C2CCC(O2)C1C/C=C/CCCC(=O)O` (stereo unspecified), for which the results for the Kb in the assay filed under Cavia porcellus [12] and in the assay listed under Rattus norvegicus [13] were 4.4 nM and 1.1 nM, respectively. Moreover, the Inhibition with Cavia porcellus [3] was determined as 158%; with Cavia porcellus [4], 97%; with Cavia porcellus [5], 51%; with Cavia porcellus [6], 56%; in the assay on Cavia porcellus [7] it was 178%; in the assay with Cavia porcellus [10] it was 94%. Moreover, the pIC50 was 6.64 in the assay listed under Homo sapiens [11] and 7.40 in the assay listed under Homo sapiens [1]. The negative logarithm of the Kd (pKd) on Thromboxane A2 receptor is 7.91.

Turning to `O=C(O)CCC/C=C/CC1C2CCC(O2)C1CNC(=O)CNC(=O)c1ccccc1` (stereo unspecified), the pIC50 in the assay listed under Homo sapiens [1] is 5.59.

For `O=C(O)CCC/C=C/CC1C2CCC(O2)C1CCNC(=O)Nc1ccccc1` (stereo unspecified), the pIC50 in the assay filed under Homo sapiens [1] is 3.74.

As to `CCCCCCNC(=O)CC(=O)NC1C2CCC(O2)C1C/C=C/CCCC(=O)O` (stereo unspecified), the pIC50 in the assay filed under Homo sapiens [1] is 3.90.

As for `CCCCCNC(=O)CC(=O)NCC1C2CCC(O2)C1C/C=C/CCCC(=O)O` (stereo unspecified), the pIC50 in the assay listed under Homo sapiens [1] is 6.30.
